Source: ChEMBL document CHEMBL1131139, “Synthesis and antibacterial activity of ketolides (6-O-methyl-3-oxoerythromycin derivatives): a new class of antibacterials highly potent against macrolide-resistant and -susceptible respiratory pathogens” (1998)
≈ marks a conversion by molar mass, not a printed value. Blank lines part the entries; values can stand above or below the compound they belong to.

Legend:
Type in all cases: functional
Escherichia coli = test: In vitro inhibitory activity against Escherichia coli (250 UC5)
In short: (§1)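 Two-fold agar dilution on Mueller-Hinton agar (pH 7.4). Inoculum from overnight plate cultures suspended in Mueller-Hinton broth, adjusted to 10^9 CFU/mL, diluted 1:200 and spotted by multipoint inoculator at about 10^4 CFU/spot. Plates incubated 37 °C for 20 h. MIC taken as lowest concentration with no visible growth.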

Haemophilus influenzae [1] = test: In vitro inhibitory activity against Haemophilus influenzae (351CB12); in short: as §1
Haemophilus influenzae [2] = test: In vitro inhibitory activity against Haemophilus influenzae (351HT3); in short: as §1
[3] = system: Staphylococcus epidermidis; test: In vitro inhibitory activity against Staphylococcus epidermidis (EryRi 012GO11i); in short: as §1
Staphylococcus aureus [4] = test: In vitro inhibitory activity against Staphylococcus aureus (011UC4); in short: as §1
Staphylococcus aureus [5] = test: In vitro inhibitory activity against Staphylococcus aureus (EryRi 011GO25i); in short: as §1
Streptococcus pneumoniae [6] = test: In vitro inhibitory activity against Streptococcus pneumoniae (032UC1); in short: as §1
Streptococcus pneumoniae [7] = test: In vitro inhibitory activity against Streptococcus pneumoniae (EryRc 030SJ1); in short: as §1
Streptococcus pneumoniae [8] = test: In vitro inhibitory activity against Streptococcus pneumoniae (EryRi 030SJ5i); in short: as §1
Streptococcus pyogenes = test: In vitro inhibitory activity against Streptococcus pyogenes (02A1UC1); in short: as §1
Staphylococcus aureus [9] = test: In vitro inhibitory activity against Staphylococcus aureus (EryRc 011CB20); in short: as §1
Enterococcus [10] = test: In vitro inhibitory activity against enterococci EryRc (13)
Enterococcus [11] = test: In vitro inhibitory activity against enterococci EryRi (19)
Haemophilus [12] = test: In vitro inhibitory activity against Haemophilus AmpR (37)
Haemophilus [13] = test: In vitro inhibitory activity against Haemophilus AmpS (43)
Mus musculus [14] = test: In Vivo evaluation for its effective dose against Staphylococcus aureus (011GO25 EryRi.
In short: (§2)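 Male Charles River CD1 mice, 20-22 g, 10 per dose group, infected intraperitoneally with 0.5 mL diluted overnight broth culture (physiological buffer or 5% hog mucine) at 10-100 times the minimal lethal dose. Compound suspended in carboxymethylcellulose, 0.5 mL given orally immediately and 4 h postinfection. Survival followed 8-10 days; ED50 (unitary dose protecting 50% from death) by Litchfield-Wilcoxon probit method.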

Mus musculus [15] = test: In Vivo evaluation for its effective dose against Streptococcus pneumoniae (030Cr29 EryRc); in short: as §2
Mus musculus [16] = test: In Vivo evaluation for its effective dose against Streptococcus pneumoniae (030MV2 EryRc); in short: as §2
Mus musculus [17] = test: In Vivo evaluation for its effective dose against Streptococcus pneumoniae (030RO1 EryRi); in short: as §2
Mus musculus [18] = test: In Vivo evaluation for its effective dose against Streptococcus pneumoniae (030SJ1 EryRc); in short: as §2
Mus musculus [19] = test: In Vivo evaluation for its effective dose against Streptococcus pneumoniae (030SJ6 EryRc); in short: as §2
[20] = In vitro inhibitory activity against Pneumococci EryRc (34)
[21] = In vitro inhibitory activity against Pneumococci PenR (65)
Streptococcus sp. [22] = test: In vitro inhibitory activity against Streptococci EryR (27)
Streptococcus sp. [23] = test: In vitro inhibitory activity against Streptococci EryRi (98)
Staphylococcus sp. [24] = test: In vitro inhibitory activity against Staphylococci EryRi (65)
Staphylococcus sp. [25] = test: In vitro inhibitory activity against Staphylococci Staphylococci EryRc (23)

MIC (Escherichia coli): 40 mg/L (≈ 57.1 µM)
MIC (Haemophilus influenzae [1]): 20 mg/L (≈ 28.6 µM)
MIC (Haemophilus influenzae [2]): 40 mg/L (≈ 57.1 µM)
MIC [3]: 0.6 mg/L (≈ 0.857 µM)
MIC (Staphylococcus aureus [4]): 0.6 mg/L (≈ 0.857 µM)
MIC (Staphylococcus aureus [5]): 2.5 mg/L (≈ 3.57 µM)
MIC (Streptococcus pneumoniae [6]): 20 mg/L (≈ 28.6 µM)
MIC (Streptococcus pneumoniae [7]): 20 mg/L (≈ 28.6 µM)
MIC (Streptococcus pneumoniae [8]): 40 mg/L (≈ 57.1 µM)
MIC (Streptococcus pyogenes): 0.15 mg/L (≈ 0.214 µM)
MIC (Staphylococcus aureus [9]): 40 mg/L (≈ 57.1 µM)
Structure (SMILES): CC[C@H]1OC(=O)[C@H](C)C(=O)[C@H](C)[C@@H](O[C@@H]2O[C@H](C)C[C@H](N(C)C)[C@H]2O)[C@](C)(OC)C[C@@H](C)/C(=N\OCCN2CCCC2)[C@H](C)[C@@H](O)[C@]1(C)O

MIC (Escherichia coli): 40 mg/L (≈ 65.3 µM)
MIC (Haemophilus influenzae [1]): 20 mg/L (≈ 32.6 µM)
MIC (Haemophilus influenzae [2]): 20 mg/L (≈ 32.6 µM)
MIC [3]: 40 mg/L (≈ 65.3 µM)
MIC (Staphylococcus aureus [4]): 5 mg/L (≈ 8.16 µM)
MIC (Staphylococcus aureus [5]): 40 mg/L (≈ 65.3 µM)
MIC (Streptococcus pneumoniae [6]): 0.3 mg/L (≈ 0.49 µM)
MIC (Streptococcus pneumoniae [7]): 40 mg/L (≈ 65.3 µM)
MIC (Streptococcus pneumoniae [8]): 40 mg/L (≈ 65.3 µM)
MIC (Streptococcus pyogenes): 2.5 mg/L (≈ 4.08 µM)
MIC (Staphylococcus aureus [9]): 40 mg/L (≈ 65.3 µM)
Structure (SMILES): CC[C@H]1OC(=O)[C@H](C)C(=O)[C@H](C)[C@@H](O[C@@H]2O[C@H](C)C[C@H](N(C)C)[C@H]2O)[C@](C)(OC)C[C@@H](C)C(=O)[C@@H](C)[C@H]2NC(=O)O[C@@]21C

MIC (Escherichia coli): 40 mg/L (≈ 58.3 µM)
MIC (Haemophilus influenzae [1]): 0.6 mg/L (≈ 0.875 µM)
MIC (Haemophilus influenzae [2]): 2.5 mg/L (≈ 3.64 µM)
MIC [3]: 0.6 mg/L (≈ 0.875 µM)
MIC (Staphylococcus aureus [4]): 0.15 mg/L (≈ 0.219 µM)
MIC (Staphylococcus aureus [5]): 2.5 mg/L (≈ 3.64 µM)
MIC (Streptococcus pneumoniae [6]): 0.08 mg/L (≈ 0.117 µM)
MIC (Streptococcus pneumoniae [7]): 0.3 mg/L (≈ 0.437 µM)
MIC (Streptococcus pneumoniae [8]): 0.3 mg/L (≈ 0.437 µM)
MIC (Streptococcus pyogenes): 0.04 mg/L (≈ 0.0583 µM)
MIC (Staphylococcus aureus [9]): 40 mg/L (≈ 58.3 µM)
Structure (SMILES): CC[C@H]1OC(=O)[C@H](C)C(=O)[C@H](C)[C@@H](O[C@@H]2O[C@H](C)C[C@H](N(C)C)[C@H]2O)[C@](C)(OC)C[C@@H](C)/C(=N\O[C@@H]2CCCNC2)[C@H](C)[C@@H](O)[C@]1(C)O

MIC50 (Enterococcus [10]): 40 mg/L (≈ 48.3 µM)
MIC90 (Enterococcus [10]): 40 mg/L (≈ 48.3 µM)
MIC50 (Enterococcus [11]): 1.2 mg/L (≈ 1.45 µM)
MIC90 (Enterococcus [11]): 1.2 mg/L (≈ 1.45 µM)
MIC50 (Haemophilus [12]): 5 mg/L (≈ 6.04 µM)
MIC90 (Haemophilus [12]): 20 mg/L (≈ 24.2 µM)
MIC50 (Haemophilus [13]): 5 mg/L (≈ 6.04 µM)
MIC90 (Haemophilus [13]): 20 mg/L (≈ 24.2 µM)
MIC50 [20]: 20 mg/L (≈ 24.2 µM)
MIC90 [20]: 40 mg/L (≈ 48.3 µM)
MIC50 [21]: 0.3 mg/L (≈ 0.362 µM)
MIC90 [21]: 40 mg/L (≈ 48.3 µM)
MIC50 (Streptococcus sp. [22]): 5 mg/L (≈ 6.04 µM)
MIC90 (Streptococcus sp. [22]): 40 mg/L (≈ 48.3 µM)
MIC50 (Streptococcus sp. [23]): 5 mg/L (≈ 6.04 µM)
MIC90 (Streptococcus sp. [23]): 40 mg/L (≈ 48.3 µM)
MIC50 (Staphylococcus sp. [24]): 1.2 mg/L (≈ 1.45 µM)
MIC90 (Staphylococcus sp. [24]): 2.5 mg/L (≈ 3.02 µM)
MIC50 (Staphylococcus sp. [25]): 40 mg/L (≈ 48.3 µM)
MIC90 (Staphylococcus sp. [25]): 40 mg/L (≈ 48.3 µM)
Structure (SMILES): CO[C@@H]1[C@@H](OC2OC(C)C(OC3CC(C)(O)C(OC(=O)CC(C)C)C(C)O3)C(N(C)C)C2O)[C@@H](CC=O)C[C@@H](C)[C@@H](O)/C=C/C=C/C[C@@H](C)OC(=O)C[C@H]1OC(C)=O (stereo partly specified)
ED50 (Mus musculus [14]): > 100 mg/kg
ED50 (Mus musculus [15]): > 100 mg/kg
ED50 (Mus musculus [16]): > 100 mg/kg
ED50 (Mus musculus [17]): > 100 mg/kg
ED50 (Mus musculus [18]): > 100 mg/kg
ED50 (Mus musculus [19]): > 100 mg/kg

MIC (Escherichia coli): 40 mg/L (≈ 52.6 µM)
MIC (Haemophilus influenzae [1]): 2.5 mg/L (≈ 3.29 µM)
MIC (Haemophilus influenzae [2]): 5 mg/L (≈ 6.58 µM)
MIC [3]: 0.15 mg/L (≈ 0.197 µM)
MIC (Staphylococcus aureus [4]): 0.15 mg/L (≈ 0.197 µM)
MIC (Staphylococcus aureus [5]): 0.6 mg/L (≈ 0.789 µM)
MIC (Streptococcus pneumoniae [6]): 0.02 mg/L (≈ 0.0263 µM)
MIC (Streptococcus pneumoniae [7]): 10 mg/L (≈ 13.2 µM)
MIC (Streptococcus pneumoniae [8]): 0.3 mg/L (≈ 0.395 µM)
MIC (Streptococcus pyogenes): 0.04 mg/L (≈ 0.0526 µM)
MIC (Staphylococcus aureus [9]): 40 mg/L (≈ 52.6 µM)
Structure (SMILES): CC[C@H]1OC(=O)[C@H](C)C(=O)[C@H](C)[C@@H](O[C@@H]2O[C@H](C)C[C@H](N(C)C)[C@H]2O)[C@](C)(OC)C[C@@H](C)C(=O)[C@H](C)[C@H]2N(CCN(C)Cc3ccccc3)C(=O)O[C@]12C

MIC (Escherichia coli): 40 mg/L (≈ 59.4 µM)
MIC (Haemophilus influenzae [1]): 20 mg/L (≈ 29.7 µM)
MIC (Haemophilus influenzae [2]): 20 mg/L (≈ 29.7 µM)
MIC [3]: 20 mg/L (≈ 29.7 µM)
MIC (Staphylococcus aureus [4]): 0.08 mg/L (≈ 0.119 µM)
MIC (Staphylococcus aureus [5]): 1.2 mg/L (≈ 1.78 µM)
MIC (Streptococcus pneumoniae [6]): 0.15 mg/L (≈ 0.223 µM)
MIC (Streptococcus pneumoniae [7]): 2.5 mg/L (≈ 3.71 µM)
MIC (Streptococcus pneumoniae [8]): 0.15 mg/L (≈ 0.223 µM)
MIC (Streptococcus pyogenes): 0.01 mg/L (≈ 0.0148 µM)
MIC (Staphylococcus aureus [9]): 40 mg/L (≈ 59.4 µM)
Structure (SMILES): CC[C@H]1OC(=O)[C@H](C)C(=O)[C@H](C)[C@@H](O[C@@H]2O[C@H](C)C[C@H](N(C)C)[C@H]2O)[C@](C)(OC)C[C@@H](C)/C(=N\OCCN(C)C)[C@H](C)[C@@H](O)[C@]1(C)O
